Legend:
Type in all cases: functional
MDA-MB-468 [1] = assay: Growth inhibition of human MDA-MB-468 cells after 48 hrs by sulforhodamine B assay; conditions: MDA-MB-468, 48 h
Outline: (§1)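 NCI-60 panel follow-up: five concentrations from 10 nM to 100 μM, 48 h exposure. Growth read by sulforhodamine B protein staining. GI50 derived from the concentration-response, with the concentration for total growth inhibition (TGI) also recorded when below 100 μM.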

OVCAR-3 = assay: Growth inhibition of human OVCAR3 cells after 48 hrs by sulforhodamine B assay; conditions: OVCAR-3, 48 h; outline: as §1
SK-MEL-28 = assay: Growth inhibition of human SK-MEL-28 cells after 48 hrs by sulforhodamine B assay; conditions: SK-MEL-28, 48 h; outline: as §1
Malme-3M = assay: Growth inhibition of human MALME-3M cells at 10 uM after 48 hrs by sulforhodamine B assay relative to control; conditions: read-out: GI
Outline: (§2)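 NCI-60 single-dose screen at 10 μM for 48 h. Percent growth inhibition was measured by sulforhodamine B staining of cellular protein.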

SNB-19 = assay: Growth inhibition of human SNB19 cells after 48 hrs by sulforhodamine B assay; conditions: SNB-19, 48 h; outline: as §1
HCT-15 = assay: Growth inhibition of human HCT15 cells at 10 uM after 48 hrs by sulforhodamine B assay relative to control; conditions: HCT-15, 48 h, read-out: GI; outline: as §2
MDA-MB-468 [2] = assay: Growth inhibition of human MDA-MB-468 cells at 10 uM after 48 hrs by sulforhodamine B assay relative to control; conditions: MDA-MB-468, 48 h, read-out: GI
Outline: (§3)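 NCI-60 human cancer cell line screen, single-dose pass: cells exposed to 10 μM for 48 h. Cellular protein content read out by sulforhodamine B staining, and growth inhibition expressed relative to untreated control.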

SF-539 [3] = assay: Growth inhibition of human SF539 cells at 10 uM after 48 hrs by sulforhodamine B assay relative to control; conditions: SF-539, 48 h, read-out: GI; outline: as §3
KM12 [4] = assay: Growth inhibition of human KM12 cells at 10 uM after 48 hrs by sulforhodamine B assay relative to control; conditions: KM12, 48 h, read-out: GI; outline: as §2
UO-31 = assay: Growth inhibition of human UO31 cells at 10 uM after 48 hrs by sulforhodamine B assay relative to control; conditions: UO-31, 48 h, read-out: GI
Outline: (§4)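 NCI-60 human cancer cell line screen, single dose of 10 μM for 48 h. Cellular protein content read by sulforhodamine B staining; growth inhibition expressed relative to untreated control.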

ACHN = assay: Growth inhibition of human ACHN cells after 48 hrs by sulforhodamine B assay
Outline: (§5)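 NCI-60 panel screen. Cells were exposed for 48 h at five concentrations between 10 nM and 100 μM. Cellular protein was read by sulforhodamine B staining, and GI50 and total growth inhibition (TGI) concentrations were derived.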

SK-OV-3 = assay: Growth inhibition of human SKOV3 cells at 10 uM after 48 hrs by sulforhodamine B assay relative to control; conditions: SK-OV-3, 48 h, read-out: GI; outline: as §3
SR = assay: Growth inhibition of human SR cells after 48 hrs by sulforhodamine B assay
Outline: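 NCI-60 panel cells treated at five concentrations from 10 nM to 100 μM for 48 h. Read-out by sulforhodamine B protein stain. GI50 and total growth inhibition (TGI, if below 100 μM) taken from the concentration-response data.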

UACC-62 = assay: Growth inhibition of human UACC62 cells at 10 uM after 48 hrs by sulforhodamine B assay relative to control; conditions: UACC-62, 48 h, read-out: GI; outline: as §4
OVCAR-5 = assay: Growth inhibition of human OVCAR5 cells at 10 uM after 48 hrs by sulforhodamine B assay relative to control; conditions: OVCAR-5, 48 h, read-out: GI; outline: as §3
A549 = assay: Growth inhibition of human A549/ATCC cells after 48 hrs by sulforhodamine B assay; conditions: A549, 48 h; outline: as §5
SNB-75 = assay: Growth inhibition of human SNB75 cells after 48 hrs by sulforhodamine B assay; conditions: SNB-75, 48 h; outline: as §1
LOX IMVI = assay: Growth inhibition of human LOXIMVI cells after 48 hrs by sulforhodamine B assay; outline: as §5
MOLT-4 [5] = assay: Growth inhibition of human MOLT4 cells after 48 hrs by sulforhodamine B assay; conditions: MOLT-4, 48 h; outline: as §1
KM12 [6] = assay: Growth inhibition of human KM12 cells after 48 hrs by sulforhodamine B assay; conditions: KM12, 48 h; outline: as §5
NCI/ADR-RES = assay: Growth inhibition of human NCI-ADR-RES cells at 10 uM after 48 hrs by sulforhodamine B assay relative to control; conditions: read-out: GI; outline: as §3
HOP-92 = assay: Growth inhibition of human HOP92 cells at 10 uM after 48 hrs by sulforhodamine B assay relative to control; conditions: HOP-92, 48 h, read-out: GI; outline: as §2
CAKI-1 = assay: Growth inhibition of human CAKI-1 cells at 10 uM after 48 hrs by sulforhodamine B assay relative to control; conditions: CAKI-1, 48 h, read-out: GI; outline: as §2
MDA-MB-231 = assay: Growth inhibition of human MDA-MB-231 cells after 48 hrs by sulforhodamine B assay; conditions: MDA-MB-231, 48 h; outline: as §5
MOLT-4 [7] = assay: Growth inhibition of human MOLT4 cells at 10 uM after 48 hrs by sulforhodamine B assay relative to control; conditions: MOLT-4, 48 h, read-out: GI; outline: as §3
NCI-H460 = assay: Growth inhibition of human NCI-H460 cells at 10 uM after 48 hrs by sulforhodamine B assay relative to control; conditions: NCI-H460, 48 h, read-out: GI; outline: as §3
OVCAR-8 = assay: Growth inhibition of human OVCAR8 cells after 48 hrs by sulforhodamine B assay; conditions: OVCAR-8, 48 h; outline: as §1
IGROV-1 = assay: Growth inhibition of human IGROV1 cells at 10 uM after 48 hrs by sulforhodamine B assay relative to control; conditions: IGROV-1, 48 h, read-out: GI; outline: as §2
SF-539 [8] = assay: Growth inhibition of human SF539 cells after 48 hrs by sulforhodamine B assay; conditions: SF-539, 48 h; outline: as §1
SN12C = assay: Growth inhibition of human SN12C cells after 48 hrs by sulforhodamine B assay; outline: as §1
K562 = assay: Growth inhibition of human K562 cells at 10 uM after 48 hrs by sulforhodamine B assay relative to control; conditions: K562, 48 h, read-out: GI; outline: as §2
Hs-578T = assay: Growth inhibition of human Hs 578T cells after 48 hrs by sulforhodamine B assay; outline: as §5
SK-MEL-5 = assay: Growth inhibition of human SK-MEL-5 cells at 10 uM after 48 hrs by sulforhodamine B assay relative to control; conditions: SK-MEL-5, 48 h, read-out: GI; outline: as §3
HT-29 = assay: Growth inhibition of human HT-29 cells at 10 uM after 48 hrs by sulforhodamine B assay relative to control; conditions: HT-29, 48 h, read-out: GI; outline: as §2
NCI-H522 = assay: Growth inhibition of human NCI-H522 cells after 48 hrs by sulforhodamine B assay; conditions: NCI-H522, 48 h; outline: as §1

| SMILES | GI50 (MDA-MB-468 [1]) [µM] | TGI (MDA-MB-468 [1]) [µM] | GI50 (OVCAR-3) [µM] | GI50 (SK-MEL-28) [µM] | inhibition of growth at 10 µM (Malme-3M) [%] | GI50 (SNB-19) [µM] | inhibition of growth at 10 µM (HCT-15) [%] | inhibition of growth at 10 µM (MDA-MB-468 [2]) [%] | inhibition of growth at 10 µM (SF-539 [3]) [%] | inhibition of growth at 10 µM (KM12 [4]) [%] | inhibition of growth at 10 µM (UO-31) [%] | GI50 (ACHN) [µM] | inhibition of growth at 10 µM (SK-OV-3) [%] | GI50 (SR) [µM] | inhibition of growth at 10 µM (UACC-62) [%] | inhibition of growth at 10 µM (OVCAR-5) [%] | GI50 (A549) [µM] | GI50 (SNB-75) [µM] | GI50 (LOX IMVI) [µM] | TGI (LOX IMVI) [µM] | other results |
| --- | --- | --- | --- | --- | --- | --- | --- | --- | --- | --- | --- | --- | --- | --- | --- | --- | --- | --- | --- | --- | --- |
| Cc1noc(C)c1-c1cc(O)cc(C(O)c2ccccc2)c1 (stereo not drawn) | 1.89 | 40.6 | 6.64 | 9.15 | 40 | 5.69 | 63.3 | 75.1 | 37.5 | 46.9 | 83.1 | 4.76 | 56.3 | 1.01 | 68.5 | 26.7 | 22.4 | 0.423 | 3.6 | 80.5 | GI50 (MOLT-4 [5]): 17.9 µM; TGI (MOLT-4 [5]): 80.7 µM; GI50 (KM12 [6]): 8.2 µM; inhibition of growth at 10 µM (NCI/ADR-RES): 40.8%; inhibition of growth at 10 µM (HOP-92): 74.4%; inhibition of growth at 10 µM (CAKI-1): 76.2%; GI50 (MDA-MB-231): 3.92 µM; inhibition of growth at 10 µM (MOLT-4 [7]): 41.3%; inhibition of growth at 10 µM (NCI-H460): 32.8%; GI50 (OVCAR-8): 8.33 µM; inhibition of growth at 10 µM (IGROV-1): 54%; GI50 (SF-539 [8]): 4.56 µM; GI50 (SN12C): 3.99 µM; inhibition of growth at 10 µM (K562): 57.9%; GI50 (Hs-578T): 1.93 µM; TGI (Hs-578T): 90.7 µM; inhibition of growth at 10 µM (SK-MEL-5): 45.8%; inhibition of growth at 10 µM (HT-29): 65.4%; GI50 (NCI-H522): 27 µM |
| COc1ccccc1S(=O)(=O)Nc1ccc2c(c1)CN(C)C(=O)N2 | 1.5 | 47.9 | 4 | 6.2 | 67.8 | 4.8 | 59.2 | 78.9 | 49.9 | 55 | 89.8 | 7.8 | 50.9 | 3.7 | 70.7 | 25.5 | 19.5 | 0.4 | 3.5 | 21.4 | TGI (OVCAR-3): 87.1 µM; GI50 (MOLT-4 [5]): 10.5 µM; GI50 (KM12 [6]): 10.7 µM; inhibition of growth at 10 µM (NCI/ADR-RES): 31.1%; inhibition of growth at 10 µM (HOP-92): 97.6%; inhibition of growth at 10 µM (CAKI-1): 78.8%; GI50 (MDA-MB-231): 3.5 µM; inhibition of growth at 10 µM (MOLT-4 [7]): 61.6%; inhibition of growth at 10 µM (NCI-H460): 44.2%; GI50 (OVCAR-8): 9.1 µM; inhibition of growth at 10 µM (IGROV-1): 76%; GI50 (SF-539 [8]): 4.5 µM; GI50 (SN12C): 6.8 µM; inhibition of growth at 10 µM (K562): 71.4%; GI50 (Hs-578T): 1.9 µM; TGI (Hs-578T): 63.1 µM; inhibition of growth at 10 µM (SK-MEL-5): 59.5%; inhibition of growth at 10 µM (HT-29): 77.2%; GI50 (NCI-H522): 8.7 µM |
